Screens deposited in PubChem by Broad Institute.
ARNT-TACC3 inh: disruptors of ARNT/TACC3 protein interaction, primary screen, biochemical, AlphaScreen, single concentration; Transforming acidic coiled-coil-containing protein 3 (Homo sapiens), Q9Y6A5; AlphaScreen His-ARNT PAS-B/GST-TACC3 binding, luminescence; TACC3 fragment carries E629A point mutation; inhibition, % at 9.99 µM; hit rate 0.66% among 390,000; AID 623870, 2012;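 active = mean inhibition of replicates at least 50% and at least half of replicates each reaching 50%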;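 note: 0% = complete ARNT plus TACC3 wells and 100% = ARNT alone without TACC3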
CAL PDZ FP-1: CAL PDZ peptide-binding inhibitors, primary screen, biochemical, fluorescence polarization, Cer-tagged CAL PDZ, HTS. Golgi-associated PDZ and coiled-coil motif-containing protein (Homo sapiens), Q9HD26. purified CAL PDZ, TMR-peptide fluorescence polarization, 1 h. inhibition, % at 20 µM. hit rate 0.02% among 330,000;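 active = highest replicate inhibition of at least 40%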;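 note: plate controls were DMSO neutral control wells for no effect and unlabeled competitor peptide control wells for full effect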
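material = purified tagged CAL PDZ domain construct (CerCALP) | compound dosing = 20 µM, one dose | times = 1 h at RT | measured by = fluorescence polarization from S- and P-plane intensities, G-factor corrected | read-out = inhibition from polarization loss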
CAL PDZ FP-2: untagged CAL PDZ binding inhibitors, primary screen, biochemical, fluorescence polarization, HTS | Golgi-associated PDZ and coiled-coil motif-containing protein (Homo sapiens), Q9HD26 | purified CAL PDZ, TMR-peptide fluorescence polarization, 1 h | inhibition, % at 24.9 µM | hit rate 0.92% among 300,000 | AID 602252, 2012;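 active = mean inhibition of at least 30% with at least half of replicates also reaching 30%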;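 note: 0% = DMSO neutral control and 100% = excess unlabeled competitor peptide PRC23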
AlphaScreen ctr: AlphaScreen signal interference compounds, dose response, artefact control for ARNT-TACC3 interaction inhibitor project, biochemical, luminescence, cherry-pick | shares compounds with ARNT-TACC3 inh | His-ARNT PASB-GST AlphaScreen artifact counter-screen | AC50, µM (series often up to 68 µM), for inactives: at the top dose activity change, negative = signal decrease | hit rate 50% among 1,200;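 active = every separate test run was called active for a drop in luminescence, with AC50 within twice the top valid dose, actives reach about 71 µM in these data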
Starred values were filed as active, the others as inactive; . = not tested or not shown; + = active, no number; [ ] = dose if it differs, or a comment. Only some compounds are listed: those with a hit (about 1.2% of all), similar ones and a draw of the others.

SMILES	ARNT-TACC3 inh	CAL PDZ FP-1	CAL PDZ FP-2	AlphaScreen ctr
O=C(CSc1ccc(-c2ccccn2)nn1)NCc1ccc(F)cc1	55*	0	-9	29µM*
COc1ccc(S(=O)(=O)Nc2ccc3c(c2)C(=O)N([C@H](C)CO)C[C@H](C)[C@@H](CN(C)Cc2ccc(C(=O)O)cc2)OCCCC[C@H](C)O3)cc1	-4	.	.	.
COc1ccc(-c2cnc3c(c2)C(=O)N([C@@H](C)CO)C[C@H](C)[C@@H](CN(C)Cc2cccnc2)O3)cc1	108*	.	.	-7%[38 µM]
Cc1noc(C)c1NC(=O)N(C)C[C@@H]1Oc2c(NS(=O)(=O)c3ccc(F)cc3)cccc2C(=O)N([C@H](C)CO)C[C@H]1C	0	.	.	.
NC(=O)NC(=O)CC1S/C(=N/N=C/c2ccccc2)NC1=O (stereo not given)	20	-2	0	.
CCC(=O)Nc1ccc2c(c1)OC[C@H](C)N(C(=O)C1CCC1)C[C@H](C)[C@H](OC)CN(C)C2=O	2	.	.	.
C/C=C/c1ccc2c(c1)O[C@@H](CN(C)C(=O)c1cnccn1)[C@@H](C)CN([C@@H](C)CO)S2(=O)=O	-11	.	.	.
c1ccc2c(c1)ccc1ncccc12	27	-1	-8	.
COc1ccccc1C#Cc1ccc([C@@H]2[C@@H](CO)N3CCCCN(C(=O)C4CC4)C[C@@H]23)cc1	-8	.	.	.
CCCC(=O)NC(c1cccs1)c1cc([N+](=O)[O-])c2cccnc2c1O (stereo not given)	58*	0	.	9.9µM*
CN1C(=O)c2cc(NC(=O)Nc3cccc(Cl)c3)ccc2OC[C@@H]2O[C@@H](CC(=O)NCCc3ccncc3)CC[C@H]21	4	.	.	.
Oc1c(CN2CCOCC2)cc(COCc2ccccc2)c2cccnc12	56*	-2	-5	4µM*
CC(=O)NC(c1cccs1)c1cc([N+](=O)[O-])c2cccnc2c1O (stereo not given)	60*	-2	-6	6.9µM*
O=S(=O)(N[C@H]1CC[C@H](CCn2cc(-c3ccccn3)nn2)O[C@H]1CO)c1cccc(Cl)c1	63*	.	.	55µM*
CC1CCN(c2oc(-c3ccco3)nc2S(=O)(=O)c2ccccc2)CC1	.	0	.	.
C/C(CC(=O)NCc1ccccc1Cl)=N/NC(=O)c1ccccn1	26*	-2	.	2%
O=C(C[C@H]1CC[C@@H]2[C@H](COC[C@@H](O)CN2CCC(F)(F)F)O1)NCc1ccc(Oc2ccccc2)cc1	3	.	.	.
O=S(=O)(c1ccccc1)c1nc(-c2ccco2)oc1Nc1ccccc1	+	0	6	62µM*
Cn1c(-c2ccccc2)cnc1Nc1nc(-c2ccccn2)nnc1-c1ccccc1	.	.	.	2.6µM*
NC(=O)CC(NC(=O)c1ccccc1)c1ccc(NCCOc2ccccc2)c([N+](=O)[O-])c1 (stereo not given)	5	1	-1	.
O=C(Cc1ccccc1)NCC(=O)OCC(=O)c1ccccc1Cl	-2	-2	-7	.
Cc1cccc(/C=C/c2nc3ccccc3c(=O)[nH]2)c1	-8	0	.	.
O=C(NCCCn1ccnc1)/C(=C/c1ccco1)NC(=O)c1ccccc1	7	-1	-3	.
S=C(Nc1ccccc1)N1CCN(c2ccccc2)CC1	5	-1	.	.
COC(=O)/C(=C/Nc1ccccc1)[N+](=O)[O-]	.	-2	4	.
SMILES	ARNT-TACC3 inh	CAL PDZ FP-1	CAL PDZ FP-2	AlphaScreen ctr
Cc1ccc2cc(C3C(C#N)=C(N)Oc4c3ccc3cccnc43)c(=O)[nH]c2c1 (stereo not given)	52*	-2	.	52µM*
COc1ccc(S(=O)(=O)Nc2ccc3c(c2)C(=O)N([C@H](C)CO)C[C@@H](C)[C@@H](CN(C)C(=O)CCC(F)(F)F)OCCCC[C@H](C)O3)cc1	-2	.	.	.
CC(NS(=O)(=O)c1ccc(Br)cc1)C(=O)NCc1ccc2c(c1)OCO2 (stereo not given)	-7	0	0	.
CC(=O)Oc1ccccc1C1=NN(C(=O)/C=C/c2ccccc2)C(c2ccccc2)C1 (stereo not given)	9	-1	-2	.
C[C@H]1CCCCO[C@@H](CN(C)C(=O)Nc2ccc(F)cc2)[C@@H](C)CN([C@@H](C)CO)C(=O)c2cc(NS(=O)(=O)c3cn(C)cn3)ccc2O1	7	.	.	.
Cc1noc(C)c1NC(=O)Nc1ccc2c(c1)C(=O)N([C@H](C)CO)C[C@H](C)[C@@H](CN(C)CC1CC1)OCCCC[C@H](C)O2	0	.	.	.
CCS(=O)(=O)NCC[C@@H]1CC[C@@H](NC(=O)C2CCC2)[C@@H](CO)O1	-7	.	.	.
CCC(=O)N(C)C[C@@H]1Oc2cc(-c3ccc(C)cc3)ccc2S(=O)(=O)N([C@@H](C)CO)C[C@@H]1C	1	.	.	.
CCCNC(=O)C[C@H]1CC[C@H]2[C@@H](COc3ccc(NS(=O)(=O)CC)cc3C(=O)N2C)O1	-1	.	.	.
O=C(/C=C/c1ccc(Br)cc1)NC(=S)NNC(=O)c1ccco1	-1	-2	1	.
O=C1CN(C(=O)c2ccccc2[N+](=O)[O-])C(c2ccccc2)c2cc(Br)ccc2N1 (stereo not given)	2	0	.	.
O=C(C[C@@H]1CC[C@@H]2[C@H](COC[C@H](O)CN2C(=O)c2ccc3c(c2)OCO3)O1)NC1Cc2ccccc2C1	-2	.	.	.
COc1ccc(CN(C)C[C@H]2OCCCC[C@H](C)Oc3ccc(NC(=O)CCCN(C)C)cc3C(=O)N([C@H](C)CO)C[C@H]2C)cc1	-1	.	.	.
C=CC(C)n1c(Br)nc2c1c(=O)[nH]c(=O)n2C (stereo not given)	.	.	-4	.
O=C(CNCc1ccccn1)Nc1ccc([N+](=O)[O-])cc1C(=O)Nc1ccccc1F	62*	-2	1	28µM*
Cc1ccc(S(=O)(=O)N[C@@H]2C=C[C@@H](CC(=O)NCc3ccncn3)O[C@H]2CO)cc1	-14	.	.	.
CN1/C(=N\O)c2cccc3cccc1c23	52*	-1	-1	-25%
O=C(O)c1cc(-c2ccccc2)n[nH]1	-29	-2	-7	.
O=C(N[C@@H]1CC[C@H](CCn2cc(-c3ccccn3)nn2)O[C@H]1CO)c1ccncc1	57*	.	.	31µM*
